Data reported in ChEMBL document CHEMBL1154069, “Active site directed docking studies: synthesis and pharmacological evaluation of cis-2,6-dimethyl piperidine sulfonamides as inhibitors of acetylcholinesterase” (Eur J Med Chem, 2009).
Activity calls are given as the source filed them. The calls are words filed in the database; no cut-off is given here.

Columns and labels:
Acetylcholinesterase [1] = molecular target: T1, Acetylcholinesterase (Rattus norvegicus, UniProt P37136); assay: Inhibition of Wistar rat brain homogenate AChE by Ellman's assay
T1 sequence (P37136 whole entry): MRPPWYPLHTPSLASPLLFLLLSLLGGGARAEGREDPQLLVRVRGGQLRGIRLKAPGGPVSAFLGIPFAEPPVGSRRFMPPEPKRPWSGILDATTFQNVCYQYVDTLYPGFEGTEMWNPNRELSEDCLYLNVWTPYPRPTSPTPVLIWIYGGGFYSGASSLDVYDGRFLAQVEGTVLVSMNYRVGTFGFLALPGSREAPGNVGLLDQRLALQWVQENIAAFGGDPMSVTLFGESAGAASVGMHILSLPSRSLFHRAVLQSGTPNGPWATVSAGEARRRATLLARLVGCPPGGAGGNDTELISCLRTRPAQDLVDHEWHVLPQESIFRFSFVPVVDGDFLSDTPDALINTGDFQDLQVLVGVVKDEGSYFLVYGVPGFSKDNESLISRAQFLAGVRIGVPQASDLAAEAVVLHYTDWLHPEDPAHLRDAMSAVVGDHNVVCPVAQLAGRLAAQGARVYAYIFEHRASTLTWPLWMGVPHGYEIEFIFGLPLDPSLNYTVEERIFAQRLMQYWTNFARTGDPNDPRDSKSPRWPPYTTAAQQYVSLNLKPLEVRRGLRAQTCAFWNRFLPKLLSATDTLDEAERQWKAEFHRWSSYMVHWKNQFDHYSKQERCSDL
How it was run: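 Enzyme from Wistar rat brain homogenised 5 min in 0.1 M KH2PO4 pH 8; protein by Lowry (BSA standard). Inhibitor preincubated 10 min with enzyme, buffer and DTNB before adding acetylthiocholine iodide (fresh, pH 7 phosphate). A412 read every 1 min for 10 min at 37 °C. Activity as percentage of uninhibited enzyme; duplicates, means reported.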

Acetylcholinesterase [2] = molecular target: Acetylcholinesterase (Electrophorus electricus, UniProt O42275); assay: Inhibition of electric eel AChE by Ellman's method
Chain of Acetylcholinesterase (Electrophorus electricus, UniProt O42275) (O42275 whole entry): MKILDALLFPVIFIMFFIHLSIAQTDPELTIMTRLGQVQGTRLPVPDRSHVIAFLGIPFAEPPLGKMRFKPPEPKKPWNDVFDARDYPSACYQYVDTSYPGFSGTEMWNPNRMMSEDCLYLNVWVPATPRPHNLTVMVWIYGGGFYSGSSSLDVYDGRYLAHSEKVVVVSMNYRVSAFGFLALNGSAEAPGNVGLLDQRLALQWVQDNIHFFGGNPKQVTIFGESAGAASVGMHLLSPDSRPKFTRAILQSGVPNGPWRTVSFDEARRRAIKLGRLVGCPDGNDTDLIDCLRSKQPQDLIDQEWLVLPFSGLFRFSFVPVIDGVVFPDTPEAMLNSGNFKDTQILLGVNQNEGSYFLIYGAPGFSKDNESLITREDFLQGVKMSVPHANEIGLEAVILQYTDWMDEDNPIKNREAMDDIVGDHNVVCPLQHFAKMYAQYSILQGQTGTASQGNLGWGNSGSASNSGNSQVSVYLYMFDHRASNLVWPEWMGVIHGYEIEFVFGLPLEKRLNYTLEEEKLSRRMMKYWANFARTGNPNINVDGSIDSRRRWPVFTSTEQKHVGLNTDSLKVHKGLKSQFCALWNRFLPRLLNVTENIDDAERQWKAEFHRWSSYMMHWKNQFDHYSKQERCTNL
How it was run: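 Commercial electric eel enzyme assayed like rat brain AChE: inhibitor, buffer and DTNB preincubated 10 min, acetylthiocholine iodide added, A412 followed each minute over 10 min at 37 °C. Percentage inhibition versus uninhibited activity at varied concentrations; duplicates averaged. Neostigmine reference 25–500 nM.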

Acetylcholinesterase [3] = molecular target: Acetylcholinesterase (Homo sapiens, UniProt P22303); assay: Inhibition of human serum AChE by Ellman's assay
Chain of Acetylcholinesterase (Homo sapiens, UniProt P22303) (P22303 whole entry): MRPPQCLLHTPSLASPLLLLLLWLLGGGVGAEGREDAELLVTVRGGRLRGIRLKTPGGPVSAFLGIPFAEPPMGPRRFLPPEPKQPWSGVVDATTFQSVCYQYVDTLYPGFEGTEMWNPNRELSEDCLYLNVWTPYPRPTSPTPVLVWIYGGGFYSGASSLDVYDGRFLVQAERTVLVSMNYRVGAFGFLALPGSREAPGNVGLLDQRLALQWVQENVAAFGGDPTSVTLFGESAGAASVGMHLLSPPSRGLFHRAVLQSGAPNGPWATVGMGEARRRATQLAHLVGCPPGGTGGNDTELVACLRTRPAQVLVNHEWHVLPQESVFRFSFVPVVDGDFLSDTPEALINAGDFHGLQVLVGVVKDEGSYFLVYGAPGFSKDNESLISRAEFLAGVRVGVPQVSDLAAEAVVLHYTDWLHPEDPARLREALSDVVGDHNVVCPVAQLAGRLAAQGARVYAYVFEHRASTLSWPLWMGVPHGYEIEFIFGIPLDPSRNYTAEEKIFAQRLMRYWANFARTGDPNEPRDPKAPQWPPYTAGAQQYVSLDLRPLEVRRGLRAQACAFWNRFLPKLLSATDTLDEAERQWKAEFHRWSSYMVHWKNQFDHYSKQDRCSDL

Rattus norvegicus [4] = assay: Antiamnesic activity against scopolamine-induced memory loss in rat assessed as basal latency to reach shock free zone 1 at 0.1 mg/kg, ip; format: functional; settings: route intraperitoneal
Rattus norvegicus [5] = assay: Antiamnesic activity against scopolamine-induced memory loss in rat assessed as basal latency to reach shock free zone 3 at 0.1 mg/kg, ip; format: functional; settings: route intraperitoneal
Rattus norvegicus [6] = assay: Antiamnesic activity against scopolamine-induced acquisition memory loss in rat assessed as times of step-down at 0.1 mg/kg, ip by step-down passive avoidance test; format: functional; settings: route intraperitoneal
Rattus norvegicus [7] = assay: Antiamnesic effect against scopolamine-induced memory loss in rat assessed as basal latency to reach shock free zone 2 at 0.1 mg/kg, ip; format: functional; settings: route intraperitoneal
Rattus norvegicus [8] = assay: Antiamnesic activity against scopolamine-induced memory loss in rat assessed as reversal of number of mistakes made in 15 min at 0.1 mg/kg, ip; format: functional, organism-based; parameters: dose 0.1 mg/kg

SMILES	IC50 (Acetylcholinesterase [1]) [nM]	IC50 (Acetylcholinesterase [2]) [nM]	IC50 (Acetylcholinesterase [3]) [nM]	Activity (Rattus norvegicus [4]) [s]	Activity (Rattus norvegicus [5]) [s]	Activity (Rattus norvegicus [6]) [times]	Activity (Rattus norvegicus [7]) [s]	Activity (Rattus norvegicus [8])
CN(C)C(=O)Oc1cccc([N+](C)(C)C)c1 [NEOSTIGMINE BROMIDE]	40	53	–	–	–	–	–	–
Cc1ccc(S(=O)(=O)N2[C@H](C)CCC[C@@H]2C)cc1	362	365	368	27	5	4	8	–
C[C@@H]1CCC[C@H](C)N1S(=O)(=O)c1ccc([N+](=O)[O-])cc1	1200	1210	1150	34	7	3	9	–
C[C@@H]1CCC[C@H](C)N1S(=O)(=O)c1cccc([N+](=O)[O-])c1	186	200	192	22	4	4	6	Active
C[C@@H]1CCC[C@H](C)N1S(=O)(=O)c1ccc(Cl)cc1	325	312	318	25	5	3	8	–
C[C@@H]1CCC[C@H](C)N1S(=O)(=O)c1ccccc1	362	388	392	26	4	4	7	–
C[C@@H]1CCC[C@H](C)N1S(=O)(=O)c1ccccc1[N+](=O)[O-]	195	180	185	17	0.9	2	5	Active
C[C@@H]1CCC[C@H](C)N1S(=O)(=O)c1ccc(C(C)(C)C)cc1	463	450	458	28	6	4	9	–
C[C@@H]1CCC[C@H](C)N1S(=O)(=O)c1cc(Cl)ccc1Cl	75	81	90	16	0.8	2	4	Active
C[C@@H]1CCC[C@H](C)N1S(C)(=O)=O	85	90	75	20	0.7	2	4	Active
